Data on two molecules can be found in ChEMBL document CHEMBL1938298, “Synthesis and characterization of [¹²⁵I]2-iodo N-[(S)-{(S)-1-methylpiperidin-2-yl}(phenyl)methyl]3-trifluoromethyl-benzamide as novel imaging probe for glycine transporter 1” (Bioorg Med Chem, 2011).

In data set [1] the test system is Mus musculus. Description: In vivo binding affinity to GlyT1 in ddY mouse brain thalamus at 33.3 kBq, iv after 30 mins in presence of SSR504734 2 mg/kg, iv administered 15 mins prior to compound administration relative to control. Type of data set: functional, organism-based. Further details: dose 2 mg/kg. The note with it: tested as the 125I-labelled form.
Data set [2] addresses T1, Sodium- and chloride-dependent glycine transporter 1 (Homo sapiens, UniProt P48067).
T1 sequence (P48067 whole entry): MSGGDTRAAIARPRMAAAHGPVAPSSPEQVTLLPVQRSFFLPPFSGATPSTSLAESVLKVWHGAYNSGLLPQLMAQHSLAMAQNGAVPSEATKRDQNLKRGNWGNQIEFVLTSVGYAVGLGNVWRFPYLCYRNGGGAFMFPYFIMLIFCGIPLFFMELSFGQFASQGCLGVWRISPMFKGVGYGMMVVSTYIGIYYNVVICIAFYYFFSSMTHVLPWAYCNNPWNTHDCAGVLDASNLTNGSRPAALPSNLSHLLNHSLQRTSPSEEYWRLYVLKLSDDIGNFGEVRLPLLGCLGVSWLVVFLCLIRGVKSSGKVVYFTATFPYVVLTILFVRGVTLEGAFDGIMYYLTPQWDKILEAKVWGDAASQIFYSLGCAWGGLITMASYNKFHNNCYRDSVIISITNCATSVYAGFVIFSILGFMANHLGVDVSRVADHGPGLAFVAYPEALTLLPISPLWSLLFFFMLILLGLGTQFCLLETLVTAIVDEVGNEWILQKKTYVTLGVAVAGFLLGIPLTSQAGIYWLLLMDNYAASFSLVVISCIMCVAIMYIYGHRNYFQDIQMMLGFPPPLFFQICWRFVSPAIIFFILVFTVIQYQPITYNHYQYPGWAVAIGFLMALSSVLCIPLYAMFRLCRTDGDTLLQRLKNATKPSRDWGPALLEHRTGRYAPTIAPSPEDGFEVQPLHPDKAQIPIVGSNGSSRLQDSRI
Description: Inhibition of GlyT1 in human JAR cells assessed as inhibition of [3H]glycine uptake preincubated for 1 mins measured after 2 hrs by liquid scintillation counting. Type of data set: cell-based. An outline of the steps: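 [3H]glycine (final 10 µM) was added for 2 h at room temperature; nonspecific uptake was defined with 10 mM glycine. Cells were lysed in NaOH and counted by liquid scintillation. IC50 values are from at least three measurements, mean ± SEM.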

Data set [3] deals with T2, Sodium- and chloride-dependent glycine transporter 1 (Rattus norvegicus) (UniProt P28572).
T2 sequence (whole entry): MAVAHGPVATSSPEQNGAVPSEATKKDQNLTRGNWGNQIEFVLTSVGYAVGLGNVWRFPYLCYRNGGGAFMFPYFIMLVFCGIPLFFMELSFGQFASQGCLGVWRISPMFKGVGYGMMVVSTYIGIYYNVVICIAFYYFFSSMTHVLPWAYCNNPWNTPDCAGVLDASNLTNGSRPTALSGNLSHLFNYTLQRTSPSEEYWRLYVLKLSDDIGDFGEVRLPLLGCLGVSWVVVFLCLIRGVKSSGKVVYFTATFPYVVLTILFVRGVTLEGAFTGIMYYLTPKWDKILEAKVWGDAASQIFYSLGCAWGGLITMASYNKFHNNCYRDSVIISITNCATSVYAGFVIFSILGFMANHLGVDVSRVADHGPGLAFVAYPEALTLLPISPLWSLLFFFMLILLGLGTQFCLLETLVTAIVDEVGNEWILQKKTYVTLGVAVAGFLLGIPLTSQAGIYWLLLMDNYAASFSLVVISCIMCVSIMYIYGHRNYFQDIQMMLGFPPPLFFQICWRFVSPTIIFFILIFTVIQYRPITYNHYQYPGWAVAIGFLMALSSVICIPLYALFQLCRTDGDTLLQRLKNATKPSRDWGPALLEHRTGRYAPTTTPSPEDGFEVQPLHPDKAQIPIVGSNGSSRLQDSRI
In words: Binding affinity to GlyT1 in rat brain cerebral cortex at 0.03 to 0.04 nM preincubated for 20 mins in binding buffer before compound addition measured after 30 mins by autoradiography in presence of 10 mM GlyT1 substrate glycine relative to control. The format is tissue-based. The following applies: tested as the 125I-labelled form. An outline of the steps: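 Rat brain sagittal sections (20 µm) preincubated 20 min at 25 °C in Tris-HCl buffer pH 7.5 (NaCl, KCl, MgCl2, CaCl2), then 30 min at 25 °C with [125I] tracer (100 kBq, 0.03–0.04 nM) plus competitor (10 µM; glycine 1 or 10 mM). Cold washes, imaging plate 3 days, ROI PSL minus background per mm². % control from ≥triplicate slices, three rats.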

In data set [4] the target is T2, Sodium- and chloride-dependent glycine transporter 1 (Rattus norvegicus). Description: Binding affinity to GlyT1 in rat brain thalamus at 0.03 to 0.04 nM preincubated for 20 mins in binding buffer before compound addition measured after 30 mins by autoradiography in presence of 0.01 mM NMDA receptor glycine site antagonist L-701,324 relative to control. Type of data set: tissue-based. The note with it: tested as the 125I-labelled form.

Data set [5] shares this target. In words: Binding affinity to GlyT1 in rat brain thalamus at 0.03 to 0.04 nM preincubated for 20 mins in binding buffer before compound addition measured after 30 mins by autoradiography relative to control. Type of data set: tissue-based. The note with it: tested as the 125I-labelled form.
The target is the same in data set [6]. Description: Binding affinity to GlyT1 in rat brain striatum at 0.03 to 0.04 nM preincubated for 20 mins in binding buffer before compound addition measured after 30 mins by autoradiography in presence of GlyT1 inhibitor N-Me-SSR504734 relative to control. The format is tissue-based. The note with it: tested as the 125I-labelled form.
Data set [7] deals with Mus musculus. In words: In vivo binding affinity to GlyT1 in ddY mouse brain striatum at 33.3 kBq, iv after 60 mins in presence of SSR504734 2 mg/kg, iv administered 15 mins prior to compound administration relative to control. Type of data set: functional, organism-based. Also noted: dose 2 mg/kg. The note with it: tested as the 125I-labelled form.
The nature of data set [8]: Lipophilicity, log D of the compound at pH 7.4. Type of data set: physicochemical. The following applies: buffer.
Data set [9] in a line: Metabolic stability in ddY mouse brain assessed as compound remaining at 185 kBq after 30 mins by radio-TLC. The format is ADME, tissue-based. The note with it: read-out: Stability.
For data set [10], the system named is Lung. In words: Drug uptake in ddY mouse lung at 11.1 kBq, iv after 5 min by gamma counting. Type of data set: ADME, organism-based. The following applies: in vivo. The procedure, abridged: (§1)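 Male ddY mice (6 weeks, 30–35 g) were given about 11.1 kBq of [125I]tracer in 0.1 mL i.v. via the tail vein. At each time point the animals were killed and organs dissected, weighed and gamma-counted. Uptake is expressed as % injected dose per gram of tissue, mean ± SD, n = 5–6.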

In data set [11] the test system is Blood. Description: Drug uptake in ddY mouse blood at 11.1 kBq, iv after 5 min by gamma counting. The format is ADME, organism-based. The note with it: in vivo. The procedure, abridged:
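Male ddY mice (6 weeks, 30–35 g) received about 11.1 kBq [125I]tracer in 0.1 mL i.v. via tail vein. Killed at set times, organs dissected and weighed, radioactivity gamma counted. Reported as % injected dose/g tissue, mean ± SD, n = 5–6.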

In data set [12] the test system is Stomach. In words: Drug uptake in ddY mouse stomach at 11.1 kBq, iv after 30 min by gamma counting. Type of data set: ADME, organism-based. The note with it: in vivo, 0.5 h. An outline of the steps: as §1
The test system of data set [13] is Lung. Description: Drug uptake in ddY mouse lung at 11.1 kBq, iv after 60 min by gamma counting. The following applies: in vivo, 1 h. The format is ADME, organism-based. The procedure, abridged: as §1
Data set [14] deals with Spleen. Description: Drug uptake in ddY mouse spleen at 11.1 kBq, iv after 15 min by gamma counting. Type of data set: ADME, organism-based. The following applies: in vivo. The procedure, abridged:
as §1

Calls of active or inactive are those of the source. The calls are words filed in the database; no cut-off is given here.

In the case of `CN1CCCC[C@H]1[C@@H](NC(=O)c1cccc(C(F)(F)F)c1I)c1ccccc1`, the outcome in [1] and in data set [7] was inactive. In data set [2], the IC50 worked out at 2.35 nM. For the same molecule, the Activity in data set [3] was found to be 43.7%; in data set [4], 87.1%; in data set [6], 32.2%. For the same molecule, the result in data set [5] was Active.

With `CN1CCCC[C@H]1[C@@H](NC(=O)c1cccc(C(F)(F)F)c1[125I])c1ccccc1`, in data set [8], the logD was found to be 2.86. Moreover, the remaining at 0.5 h in [9] came to 90%. Also, the Drug uptake in data set [10] stood at 19.3 % ID/g; in data set [11], 0.87 % ID/g; in data set [12], 8.66 % ID/g; in [13], 12.09 % ID/g; in data set [14] it was 5.5 % ID/g.

Broadly, the IC50 is the concentration that inhibits the measured activity by half. Usually logD stands for the decadic logarithm of the distribution of all forms, ionised or not, between an organic phase and buffer at a given pH. A higher logD goes with a more lipophilic compound.
